Source: ChEMBL document CHEMBL5674889, “Enhanced JunD/RSK3 signalling due to loss of BRD4/FOXD3/miR-548d-3p axis determines BET inhibition resistance” (2020)
Calls of active or inactive are those of the source. The calls are words filed in the database; no cut-off is given here.

What was measured:
[1] = system: BT-549; assay: Antiproliferative activity in human BT-549 cells assessed as cell growth in the presence of lapatinib at 1 uM by CellTiter-Glo luminescent cell viability assay; format: functional, cell-based
How it was run: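 BLBC cells seeded at 3000/well, adhered overnight, then exposed to JQ1 (1 μM) with or without an EGFR inhibitor (1 μM) for 48 h; control and RPS6KA2-shRNA clones tested. Viability by CellTiter-Glo luminescence, background-subtracted and normalized to DMSO-treated control; triplicates, mean ± SD, one-way ANOVA against JQ1 alone.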

[2] = system: MDA-MB-231; assay: Antiproliferative activity in human MDA-MB-231 cells assessed as inhibited cell growth in the presence of osimertinib at 1 uM for 48 hrs by CCK-8 assay; format: functional, cell-based
How it was run: (§1)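 Cells seeded 3000/well, adhered overnight, treated with JQ1 (1 μM) with or without osimertinib (1 μM) for 48 h; growth by CCK-8 kit, normalized to DMSO-treated control; triplicates, mean ± SD, one-way ANOVA.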

[3] = system: BT-549; assay: Effect on human BRD4-knockdown BT-549 assessed as decreased luciferase activity at 1 uM for 6 hrs by Luciferase reporter assay; format: functional, cell-based
[4] = system: BT-549; assay: Antiproliferative activity in human FOXD3-knockdown BT-549 cells co-silenced with shRNA of RPS6KA2 assessed as cell growth at 1 uM by CCK-8 assay; format: functional, cell-based
[5] = system: BT-549; assay: Antiproliferative activity in human JUND-knockdown BT-549 cells assessed as stronger tumor sphere formation at 1 uM by tumor sphere assay; format: functional, cell-based
[6] = system: MDA-MB-231; assay: Antiproliferative activity in human MDA-MB-231 cells assessed as cell growth for 48 hrs in the presence of osimertinib at 1 uM by CCK-8 assay; format: functional, cell-based; how it was run: as §1
[7] = system: MDA-MB-231; assay: Antiproliferative activity in human JUND-knockdown MDA-MB-231 cells assessed as stronger tumor sphere formation at 1 uM by tumor sphere assay; format: functional, cell-based
[8] = system: BT-549; assay: Antiproliferative activity in human FOXD3-knockdown BT-549 cells co-silenced with shRNA of JUND assessed as cell growth at 1 uM by CCK-8 assay; format: functional, cell-based
[9] = system: MDA-MB-231; assay: Induction of apoptosis in human MDA-MB-231 cells over expressing RSK3 assessed as necrotic cells at 1 uM by Annexin V-FITC flow cytometric analysis (reference value: 3.51%); format: functional
How it was run: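 Stable clones (vector, RSK3-overexpressing or RPS6KA2-knockdown) treated ± JQ1 1 μM. Cells washed twice in PBS, resuspended at 1 × 10^6 cells/ml in binding buffer, stained with Annexin V-FITC and propidium iodide for 10 min at room temperature in the dark, then read by flow cytometry. Three independent experiments; one-way ANOVA.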

[10] = system: MDA-MB-231; assay: Effect on induction of RPS6KA2 transcription in human MDA-MB-231 cells assessed as enhanced luciferase activity at 1 uM for 6 hrs by Luciferase reporter assay; format: functional, cell-based
How it was run: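 Control or JunD-shRNA BLBC cells were transfected with the RPS6KA2 enhancer luciferase reporter (FuGene 6, 24 h) and then treated with DMSO or JQ1 1 μM for 6 h. Dual-luciferase read-out given as fold induction over vector control. Three experiments in triplicate.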

[11] = system: BT-549; assay: Antiproliferative activity in human JUND-overexpressing BT-549 cells assessed as tumor sphere formation at 1 uM by Tumor sphere assay; format: functional, cell-based
[12] = system: BT-549; assay: Effect on human JUND-overexpressing BT-549 cells assessed as RSK3 protein expression at 1 uM by Western blot analysis; format: functional, cell-based
How it was run: (§2)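 RSK3 and JunD were probed by western blot in JUND-knockdown or JUND-overexpressing stable clones and their controls, all selected with puromycin 1.0 μg/ml. Antibodies used at 1:1000.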

[13] = system: MDA-MB-231; assay: Antiproliferative activity in human MDA-MB-231 cells assessed as inhibited cell growth at 1 uM by CCK-8 assay; format: functional, cell-based
[14] = system: BT-549; assay: Effect on human RPS6KA2-knockdown BT-549 cells assessed as inhibition tumor sphere formation at 1 uM by Tumor sphere assay; format: functional, cell-based
[15] = target: T1, Transcription factor JunD (Homo sapiens) (UniProt P17535); assay: Binding affinity to JunD in human MDA-MB-231 cells assessed RPS6KA2 expression at 1 uM for 24 hrs by ChIP analysis; format: cell-based
T1 sequence (whole entry): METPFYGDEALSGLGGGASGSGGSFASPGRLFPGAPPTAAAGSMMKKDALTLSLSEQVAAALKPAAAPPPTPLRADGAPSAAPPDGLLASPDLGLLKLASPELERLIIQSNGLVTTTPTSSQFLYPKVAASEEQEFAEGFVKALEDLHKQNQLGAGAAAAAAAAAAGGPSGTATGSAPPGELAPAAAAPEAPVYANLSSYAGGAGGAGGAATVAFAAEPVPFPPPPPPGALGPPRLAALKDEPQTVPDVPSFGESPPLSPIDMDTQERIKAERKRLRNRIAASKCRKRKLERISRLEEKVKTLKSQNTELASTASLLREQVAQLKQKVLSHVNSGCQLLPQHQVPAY

[16] = system: MDA-MB-231; assay: Cytotoxicity in human RSK3-overexpressing MDA-MB-231 cells assessed as cell viability at 1 uM for 48 hrs by CellTiter-Glo luminescent cell viability assay; format: functional, cell-based
How it was run: (§3)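 CellTiter-Glo viability: stable overexpressing or shRNA clones (puromycin 1.0 μg/ml selection) seeded 3000 cells/well, adhered overnight, then exposed to 1 μM for 48 h. Luminescence is background-subtracted and normalised to DMSO-treated control. Triplicates, mean ± SD, one-way ANOVA. MDA-MB-231 cells are kept in DMEM and BT549 in RPMI-1640, each with 10% FBS.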

[17] = system: MDA-MB-231; assay: Antiproliferative activity in human FOXD3-knockdown MDA-MB-231 cells co-silenced with shRNA of JUND assessed as cell growth at 1 uM by CCK-8 assay; format: functional, cell-based
[18] = system: MDA-MB-231; assay: Antiproliferative activity in human RPS6KA2-knockdown MDA-MB-231 cells assessed as inhibited cell growth at 1 uM for 48 hrs by CCK-8 assay; format: functional, cell-based
[19] = system: MDA-MB-231; assay: Antiproliferative activity in human RPS6KA2-knockdown MDA-MB-231 cells assessed as cell viability at 1 uM for 48 hrs by CellTiter-Glo luminescent cell viability assay; format: functional, cell-based; how it was run: as §3
[20] = system: BT-549; assay: Effect on human JUND-knockdown BT-549 cells assessed as reduction of RSK3 protein expression at 1 uM by Western blot analysis; format: functional, cell-based; how it was run: as §2
[21] = system: MDA-MB-231; assay: Antitumor activity against human MDA-MB-231 cells xenografted in BALB/c nude mouse assessed as reduction in tumor weight at 35 mg/kg/day, sc administered every 2 days; format: functional, organism-based; conditions: time 2.0 day
How it was run: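 Female BALB/c nude mice aged 4–6 weeks received 1 × 10^6 MDA-MB-231 control or knockdown cells subcutaneously, n = 7 per group. Dosing at 35 mg/kg every 2 days began at an average tumour volume of 90 mm3. Tumours were weighed after 25 days.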

[22] = system: MDA-MB-231; assay: Antitumor activity against human MDA-MB-231 cells xenografted in BALB/c nude mouse model assessed as reduction of tumor weight in the presence of osimertinib at 35 mg/kg/day, sc administered every 2 days for 30 days; format: functional, organism-based; conditions: time 30.0 day
How it was run: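 MDA-MB-231 xenografts used 1 × 10^6 cells injected subcutaneously into female BALB/c nude mice (4–6 weeks). Animals were split into four groups (n = 7) at ~100 mm3: vehicle, osimertinib 10 mg/kg, 35 mg/kg agent, or the combination, each given every 2 days. Volume was measured by calliper as length × width²/2; tumours were weighed at end.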

Q: `Cc1sc2c(c1C)C(c1ccc(Cl)cc1)=N[C@@H](CC(=O)OC(C)(C)C)c1nnc(C)n1-2` was tested. Which Activity [1] did it give?
A: Active

Q: What about the Activity [2] of the same compound?
A: Active

Q: What about the Activity [3] of the same compound?
A: Active

Q: What about the Activity [4] of the same compound?
A: Active

Q: What about the Activity [5] of the same compound?
A: Active

Q: What about the Activity [6] of the same compound?
A: Active

Q: And the Activity [7]?
A: Active

Q: What about the Activity [8] of the same compound?
A: Active

Q: What about the Activity [9] of the same compound?
A: 1.67%

Q: What about the Activity [10] of the same compound?
A: Active

Q: What about the Activity [11] of the same compound?
A: Active

Q: What about the Activity [12] of the same compound?
A: Active

Q: What about the Activity [13] of the same compound?
A: Active

Q: And the Activity [14]?
A: Active

Q: What about the Activity [15] of the same compound?
A: Active

Q: And the Activity [16]?
A: Active

Q: And the Activity [17]?
A: Active

Q: What about the Activity [18] of the same compound?
A: Active

Q: What about the Activity [19] of the same compound?
A: Active

Q: And the Activity [20]?
A: Active

Q: What about the Activity [21] of the same compound?
A: Active

Q: And the Activity [22]?
A: Active
